For 6 compounds, Residual peptide results are on record in ChEMBL document CHEMBL1130250, “NAcSDKP analogues resistant to angiotensin-converting enzyme” (J Med Chem, 1997).

Molecules are shown by their SMILES. Peptide text beside a SMILES is read from it. * marks the point of attachment. Pyrrolidide = C1CCN(*)C1

The target of assay [1] is T1, Angiotensin-converting enzyme (Oryctolagus cuniculus) (UniProt P12822).
T1 sequence (whole entry): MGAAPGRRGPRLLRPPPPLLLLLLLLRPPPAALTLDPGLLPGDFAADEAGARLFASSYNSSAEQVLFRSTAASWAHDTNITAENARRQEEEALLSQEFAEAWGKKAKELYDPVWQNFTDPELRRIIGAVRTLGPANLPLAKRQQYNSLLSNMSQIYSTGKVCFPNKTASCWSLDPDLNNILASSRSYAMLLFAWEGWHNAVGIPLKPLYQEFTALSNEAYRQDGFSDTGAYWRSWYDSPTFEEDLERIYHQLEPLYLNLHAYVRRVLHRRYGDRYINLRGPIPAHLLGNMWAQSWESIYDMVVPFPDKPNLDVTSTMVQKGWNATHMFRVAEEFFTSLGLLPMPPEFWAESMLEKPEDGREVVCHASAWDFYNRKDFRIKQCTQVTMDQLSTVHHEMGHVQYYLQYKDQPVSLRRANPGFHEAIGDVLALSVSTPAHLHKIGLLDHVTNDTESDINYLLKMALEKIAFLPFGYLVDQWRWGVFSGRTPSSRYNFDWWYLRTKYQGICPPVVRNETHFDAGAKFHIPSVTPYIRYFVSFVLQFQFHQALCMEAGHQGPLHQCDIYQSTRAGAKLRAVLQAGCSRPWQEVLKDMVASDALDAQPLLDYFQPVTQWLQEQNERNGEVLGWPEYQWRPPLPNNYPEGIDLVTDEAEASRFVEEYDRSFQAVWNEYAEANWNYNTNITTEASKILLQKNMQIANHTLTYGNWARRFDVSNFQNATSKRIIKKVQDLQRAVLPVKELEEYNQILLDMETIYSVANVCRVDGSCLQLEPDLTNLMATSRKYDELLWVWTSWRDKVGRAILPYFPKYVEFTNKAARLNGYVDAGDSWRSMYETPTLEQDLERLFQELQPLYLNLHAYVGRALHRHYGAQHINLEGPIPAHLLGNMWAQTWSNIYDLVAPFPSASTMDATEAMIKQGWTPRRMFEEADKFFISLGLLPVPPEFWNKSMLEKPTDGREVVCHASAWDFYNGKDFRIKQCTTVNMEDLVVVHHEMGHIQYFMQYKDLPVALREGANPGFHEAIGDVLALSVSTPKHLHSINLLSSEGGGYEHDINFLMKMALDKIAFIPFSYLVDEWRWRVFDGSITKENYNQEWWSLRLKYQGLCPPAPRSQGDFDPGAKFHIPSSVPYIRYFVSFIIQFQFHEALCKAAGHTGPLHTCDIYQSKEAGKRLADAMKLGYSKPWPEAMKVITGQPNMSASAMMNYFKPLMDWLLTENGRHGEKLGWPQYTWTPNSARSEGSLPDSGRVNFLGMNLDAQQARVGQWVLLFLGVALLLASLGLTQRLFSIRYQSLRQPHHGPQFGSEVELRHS
The assay can be described thus: In vitro stability of compound (5 uM) to inhibit NAcSDKP hydrolysis by rabbit lung Angiotensin I converting enzyme after 30 minutes incubation. In short, it runs like this: (§1)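 Rabbit lung ACE (0.1 unit/mL final) in Tris-maleate buffer pH 7 (100 mM Tris, 50 mM NaCl, 10^-5 M ZnSO4). Analogue (final 0.5, 5 or 50 µM) preincubated with enzyme 30 min at 37 °C. NAcSD[3H]KP (tritium on lysine side chain) plus cold peptide, 5 µM final, then added for 30 min at 37 °C. Frozen at -80 °C and run on high-voltage paper electrophoresis. Residual labelled substrate radioactivity compared with t=0. Duplicates, mean of two experiments.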

Assay [2] addresses T1, Angiotensin-converting enzyme (Oryctolagus cuniculus). The assay can be described thus: In vitro stability of compound toward enzymatic degradation by rabbit lung Angiotensin I converting enzyme after 30 minutes incubation. In short, it runs like this:
(§2)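 Degradation assay: rabbit lung ACE preincubated 30 min at 37 °C in Tris-maleate pH 7 (100 mM Tris, 50 mM NaCl, 10^-5 M ZnSO4). Peptide then added at 50 µM final with enzyme at 0.1 unit/mL, 37 °C for 30 min or 24 h. Stopped with 1% TFA, then RP-HPLC at 215 nm. Residual intact peptide read from peak area against t=0 and a 5-50 calibration curve. Mean of two experiments in triplicate.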

The target is the same in assay [3]. The assay can be described thus: In vitro stability of compound toward enzymatic degradation by rabbit lung Angiotensin I converting enzyme after 24 hr incubation. In short, it runs like this: as §2
Assay [4] has the same target. The experiment in a line: In vitro stability of compound (50 uM) to inhibit NAcSDKP hydrolysis by rabbit lung Angiotensin I converting enzyme after 30 minutes incubation. In short, it runs like this: as §1
For assay [5] the target is unchanged. The experiment in a line: In vitro stability of compound (0.5 uM) to inhibit NAcSDKP hydrolysis by rabbit lung Angiotensin I converting enzyme after 30 minutes incubation. The method, boiled down:
as §1

For assay [6] the target is unchanged. The experiment in a line: In vitro stability of compound (51 uM) to inhibit NAcSDKP hydrolysis by rabbit lung Angiotensin I converting enzyme after 30 minutes incubation. The method, boiled down: as §1

In the case of `CC(=O)N[C@@H](CO)C(=O)N[C@@H](CC(=O)O)C(=O)N[C@@H](CCCCN)C(=O)N1CCC[C@H]1C(N)=O` (Ac-SDKP-NH2), the Residual peptide in assay [1] was 50.1%; in assay [2] it was 99.9%; in assay [3], 96.7%; in assay [4] it was 49.7%; in assay [5], 46%.
On to `CC(=O)N[C@@H](CO)C(=O)N[C@@H](CC(=O)O)C(=O)N[C@@H](CCCCN)C(=O)N1CCCC1` (Ac-Ser-Asp-Lys-Pyrrolidide), for which the Residual peptide in assay [2] worked out at 36.2%; in assay [3], 0%.
Take `CC(=O)N[C@@H](CO)C(=O)N[C@@H](CC(=O)O)C(=O)N[C@@H](CCCCN)C(=O)N1CCC[C@H]1C(=O)O` (Ac-SDKP-OH): in assay [2], the Residual peptide was 43.6%.
As to `CC(=O)N[C@@H](CO)CN[C@@H](CC(=O)O)C(=O)N[C@@H](CCCCN)C(=O)N1CCC[C@H]1C(=O)O`, the Residual peptide in assay [6] is 54%; in assay [2], 99.7%; in assay [3] it was 97.6%; in assay [4], 46.7%; in assay [5] it was 46.9%.
For the compound `CC(=O)N[C@@H](CO)C(=O)N[C@@H](CC(=O)O)C(=O)N[C@@H](CCCCN)CN1CCC[C@H]1C(=O)O`, the Residual peptide in assay [1] worked out at 48.8%; in assay [2] it was 99.7%; in assay [3], 99.4%; in assay [4] it was 50.3%; in assay [5] it was 47.3%.
With `CC(=O)N[C@@H](CO)C(=O)N[C@H](CN[C@@H](CCCCN)C(=O)N1CCC[C@H]1C(=O)O)CC(=O)O`, the Residual peptide is 49.3% in assay [1]; 100% in assay [2]; 100% in assay [3]; 41.7% in assay [4]; 46% in assay [5].
